Data published in ChEMBL document CHEMBL4346654 (Eur J Med Chem, 2019).
Converted amounts (≈) assume the structure as drawn.

Key:
Streptococcus pneumoniae [1] = test: Bactericidal activity against penicillin-susceptible Streptococcus pneumoniae PU 09 expressing mef gene pretreated followed by subculture in absence of compound measured after 24 hrs; assay type: functional
How it was run: (§1)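 Isolates were identified by 16S rDNA sequencing. MIC was determined by CLSI-recommended two-fold broth dilution. For MBC, samples from 1–8 fold MIC were transferred to culture medium and subcultured for 24 h without antibiotic.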

Staphylococcus aureus [2] = test: Bactericidal activity against MLS-resistant Staphylococcus aureus PU 20 expressing constitutive ermC gene pretreated followed by subculture in absence of compound measured after 24 hrs; assay type: functional
How it was run: (§2)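 MBC assay. Following MIC determination by CLSI standard two-fold broth dilution, samples at 1–8 fold MIC were transferred to fresh culture medium. They were subcultured for 24 h without antibiotic. Isolates were identified by 16S rDNA sequencing. S. aureus ATCC 29213 was used as a control strain.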

[3] = MRT in Sprague-Dawley rat at 20 mg/kg, po after 0.25 to 24 hrs by LC-MS/MS analysis; assay type: ADME, organism-based; details: in vivo
How it was run: (§3)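 Male SD rats were given a single 20 mg/Kg oral dose. Blood was sampled at 0.25, 0.5, 1, 2, 4, 6, 8 and 24 h and centrifuged at 2500 g for 5 min at 4 °C. Drug levels were quantified by LC-MS/MS. t1/2, Cmax, Tmax, CL, MRT and AUC were calculated from the concentration–time data.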

Cytochrome P450 3A4 [4] = target: T1, Cytochrome P450 3A4 (Homo sapiens, UniProt P08684); test: Inhibition of CYP3A4 in human liver microsomes assessed as reduction in metabolite formation using midazolam as substrate incubated for 10 mins in presence of NADPH by HPLC based mass spectrometric method; assay type: ADME
T1 sequence (P08684 whole entry): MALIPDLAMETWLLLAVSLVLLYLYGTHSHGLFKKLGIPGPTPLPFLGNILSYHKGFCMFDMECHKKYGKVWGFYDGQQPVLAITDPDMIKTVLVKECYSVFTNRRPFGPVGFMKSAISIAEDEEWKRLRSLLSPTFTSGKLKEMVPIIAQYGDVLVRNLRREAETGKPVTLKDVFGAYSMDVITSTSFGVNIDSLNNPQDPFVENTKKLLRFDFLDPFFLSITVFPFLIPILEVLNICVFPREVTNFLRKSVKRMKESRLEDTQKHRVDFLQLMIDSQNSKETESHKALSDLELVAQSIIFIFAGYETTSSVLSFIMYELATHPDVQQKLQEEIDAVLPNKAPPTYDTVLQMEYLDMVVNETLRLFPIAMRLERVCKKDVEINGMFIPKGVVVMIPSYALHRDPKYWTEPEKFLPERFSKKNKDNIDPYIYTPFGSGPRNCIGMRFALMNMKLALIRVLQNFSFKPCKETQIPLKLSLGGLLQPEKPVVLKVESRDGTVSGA
How it was run: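 Human liver microsome CYP3A4 with midazolam substrate in 0.1 M potassium phosphate buffer was prewarmed at 37 °C for 5 min. Compound and 25 mM NADPH solution (stock) were added, then incubated at 37 °C for 10 min. Ketoconazole served as the positive inhibitor. Metabolite was measured by UPLC–triple quadrupole MS as the metabolite/internal standard peak area ratio, and IC50 was derived by curve fitting.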

Streptococcus pneumoniae [5] = test: Bactericidal activity against erythromycin-susceptible Streptococcus pneumoniae ATCC49619 pretreated followed by subculture in absence of compound measured after 24 hrs; assay type: functional; how it was run: as §1
Streptococcus pyogenes [6] = test: Selectivity ratio of MBC to MIC for Streptococcus pyogenes 12-207 expressing mef gene; assay type: functional; how it was run: as §1
Haemophilus influenzae [7] = test: Bactericidal activity against azithromycin-susceptible Haemophilus influenzae ATCC 49247 pretreated followed by subculture in absence of compound measured after 24 hrs; assay type: functional; how it was run: as §1
Rattus norvegicus [8] = test: Ratio of test compound AUC to telithromycin AUC in Sprague-Dawley rat at 20 mg/kg, po after 0.25 to 24 hrs by LC-MS/MS analysis; assay type: ADME, organism-based; details: in vivo
Streptococcus pyogenes [9] = test: Bactericidal activity against Streptococcus pyogenes 12-207 expressing mef gene pretreated followed by subculture in absence of compound measured after 24 hrs; assay type: functional; how it was run: as §1
Rattus norvegicus [10] = test: Ratio of test compound half life to telithromycin half life in Sprague-Dawley rat at 20 mg/kg, po after 0.25 to 24 hrs by LC-MS/MS analysis; assay type: ADME, organism-based; details: in vivo
Streptococcus pneumoniae [11] = test: Antibacterial activity against penicillin-susceptible Streptococcus pneumoniae PU 09 expressing mef gene assessed as reduction in microbial growth by CLSI based two-fold broth dilution method; assay type: functional
Streptococcus pyogenes [12] = test: Antibacterial activity against MLS-resistant Streptococcus pyogenes 01-968 expressing inducible ermB gene assessed as reduction in microbial growth by CLSI based two-fold broth dilution method; assay type: functional
Staphylococcus aureus [13] = test: Bactericidal activity against MLS/methicillin-resistant Staphylococcus aureus PU 32 expressing inducible ermA gene pretreated followed by subculture in absence of compound measured after 24 hrs; assay type: functional; how it was run: as §2
Streptococcus pneumoniae [14] = test: Antibacterial activity against Streptococcus pneumoniae 07P390 expressing constitutive ermB gene assessed as reduction in microbial growth by CLSI based two-fold broth dilution method; assay type: functional
Streptococcus pyogenes [15] = test: Antibacterial activity against Streptococcus pyogenes 12-207 expressing mef gene assessed as reduction in microbial growth by CLSI based two-fold broth dilution method; assay type: functional
Moraxella catarrhalis [16] = test: Antibacterial activity against erythromycin-susceptible Moraxella catarrhalis 13L332 assessed as reduction in microbial growth by CLSI based two-fold broth dilution method; assay type: functional
[17] = AUC (0 to t) in Sprague-Dawley rat at 20 mg/kg, po after 0.25 to 24 hrs by LC-MS/MS analysis; assay type: ADME, organism-based; set-up: time upper 24 hr, dose 20 mg/kg, time lower 0.25 hr, route oral; details: in vivo; how it was run: as §3
Streptococcus pyogenes [18] = test: Antibacterial activity against MLS-resistant Streptococcus pyogenes 12-206 expressing constitutive ermA gene assessed as reduction in microbial growth by CLSI based two-fold broth dilution method; assay type: functional
Streptococcus pyogenes [19] = test: Selectivity ratio of MBC to MIC for MLS-resistant Streptococcus pyogenes 01-968 expressing inducible ermB gene; assay type: functional
How it was run: (§4)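 MBC/MIC ratio. MIC was measured by CLSI standard two-fold broth dilution. MBC was measured by transferring samples at 1–8 fold MIC to culture medium and subculturing for 24 h without antibiotic. Isolates were identified by 16S rDNA sequencing.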

Moraxella catarrhalis [20] = test: Selectivity ratio of MBC to MIC for erythromycin-susceptible Moraxella catarrhalis 13L332; assay type: functional; how it was run: as §1
Streptococcus pneumoniae [21] = test: Selectivity ratio of MBC to MIC for Streptococcus pneumoniae 07P390 expressing constitutive ermB gene; assay type: functional; how it was run: as §1
Rattus norvegicus [22] = test: Ratio of test compound plasma clearance to telithromycin plasma clearance in Sprague-Dawley rat at 20 mg/kg, po after 0.25 to 24 hrs by LC-MS/MS analysis; assay type: ADME, organism-based; details: in vivo
Staphylococcus aureus [23] = test: Selectivity ratio of MBC to MIC for MLS/methicillin-resistant Staphylococcus aureus PU 32 expressing inducible ermA gene; assay type: functional; how it was run: as §4
[24] = Ratio of test compound MRT to telithromycin MRT in Sprague-Dawley rat at 20 mg/kg, po after 0.25 to 24 hrs by LC-MS/MS analysis; assay type: ADME, organism-based; details: in vivo
Haemophilus influenzae [25] = test: Selectivity ratio of MBC to MIC for azithromycin-susceptible Haemophilus influenzae ATCC 49247; assay type: functional; how it was run: as §1
Staphylococcus aureus [26] = test: Antibacterial activity against MLS-resistant Staphylococcus aureus PU 32 expressing inducible ermA gene assessed as reduction in microbial growth by CLSI based two-fold broth dilution method; assay type: functional
Streptococcus pyogenes [27] = test: Bactericidal activity against MLS-resistant Streptococcus pyogenes 01-968 expressing inducible ermB gene pretreated followed by subculture in absence of compound measured after 24 hrs; assay type: functional; how it was run: as §2
Moraxella catarrhalis [28] = test: Bactericidal activity against erythromycin-susceptible Moraxella catarrhalis 13L332 pretreated followed by subculture in absence of compound measured after 24 hrs; assay type: functional; how it was run: as §1
Streptococcus pneumoniae [29] = test: Selectivity ratio of MBC to MIC for penicillin-susceptible Streptococcus pneumoniae PU 09 expressing mef gene; assay type: functional; how it was run: as §1
Staphylococcus aureus [30] = test: Antibacterial activity against MLS-resistant Staphylococcus aureus PU 20 expressing constitutive ermC gene assessed as reduction in microbial growth by CLSI based two-fold broth dilution method; assay type: functional
[31] = Cmax in Sprague-Dawley rat at 20 mg/kg, po after 0.25 to 24 hrs by LC-MS/MS analysis; assay type: ADME, organism-based; set-up: dose 20 mg/kg, route oral; details: in vivo; how it was run: as §3
Streptococcus pyogenes [32] = test: Selectivity ratio of MBC to MIC for MLS-resistant Streptococcus pyogenes 12-206 expressing constitutive ermA gene; assay type: functional; how it was run: as §4
Streptococcus pneumoniae [33] = test: Antibacterial activity against erythromycin-susceptible Streptococcus pneumoniae ATCC49619 assessed as reduction in microbial growth by CLSI based two-fold broth dilution method; assay type: functional
Streptococcus pyogenes [34] = test: Bactericidal activity against MLS-resistant Streptococcus pyogenes 12-206 expressing constitutive ermA gene pretreated followed by subculture in absence of compound measured after 24 hrs; assay type: functional; how it was run: as §2
[35] = AUCinfinity in Sprague-Dawley rat at 20 mg/kg, po after 0.25 to 24 hrs by LC-MS/MS analysis; assay type: ADME, organism-based; set-up: dose 20 mg/kg, time infinity, route oral; details: in vivo; how it was run: as §3
Haemophilus influenzae [36] = test: Antibacterial activity against azithromycin-susceptible Haemophilus influenzae ATCC 49247 assessed as reduction in microbial growth by CLSI based two-fold broth dilution method; assay type: functional
Streptococcus pneumoniae [37] = test: Bactericidal activity against Streptococcus pneumoniae 07P390 expressing constitutive ermB gene pretreated followed by subculture in absence of compound measured after 24 hrs; assay type: functional; how it was run: as §1
[38] = Half life in Sprague-Dawley rat at 20 mg/kg, po after 0.25 to 24 hrs by LC-MS/MS analysis; assay type: ADME, organism-based; details: in vivo; how it was run: as §3
[39] = Tmax in Sprague-Dawley rat at 20 mg/kg, po after 0.25 to 24 hrs by LC-MS/MS analysis; assay type: ADME, organism-based; details: in vivo; how it was run: as §3
Cytochrome P450 3A4 [40] = target: T1, Cytochrome P450 3A4; test: Inhibition of CYP3A4 (unknown origin); assay type: ADME
[41] = Systemic plasma clearance in Sprague-Dawley rat at 20 mg/kg, po after 0.25 to 24 hrs by LC-MS/MS analysis; assay type: ADME, organism-based; how it was run: as §3

SMILES | MBC (Streptococcus pneumoniae [1]) [µg/mL] | MBC (Staphylococcus aureus [2]) [µg/mL] | MRT [3] [h] | IC50 (Cytochrome P450 3A4 [4]) [µM] | MBC (Streptococcus pneumoniae [5]) [µg/mL] | Selectivity ratio (Streptococcus pyogenes [6]) | MBC (Haemophilus influenzae [7]) [µg/mL] | MBC (Streptococcus pyogenes [9]) [µg/mL] | Ratio (Rattus norvegicus [10]) | MIC (Streptococcus pneumoniae [11]) [µg/mL] | MIC (Streptococcus pyogenes [12]) [µg/mL] | MBC (Staphylococcus aureus [13]) [µg/mL] | MIC (Streptococcus pneumoniae [14]) [µg/mL] | MIC (Streptococcus pyogenes [15]) [µg/mL] | MIC (Moraxella catarrhalis [16]) [µg/mL] | AUC(0-t) [17] [ng·h/mL] | MIC (Streptococcus pyogenes [18]) [µg/mL] | Selectivity ratio (Streptococcus pyogenes [19]) | Selectivity ratio (Moraxella catarrhalis [20]) | Selectivity ratio (Streptococcus pneumoniae [21]) | also measured
CC[C@H]1OC(=O)[C@@](C)(F)C(=O)[C@H](C)[C@@H](O[C@@H]2O[C@H](C)C[C@H](N(C)C)[C@H]2O)[C@](C)(OC)C[C@@H](C)/C(=N\OC/C=C/c2ccc3c(c2)c(=O)c(C(N)=O)cn3CC)[C@H](C)[C@H]2OC(=O)O[C@@]21C | 0.25 (≈ 0.277 µM) | > 256 | 7.42 | 5.14 | ≤ 0.008 | 8 | 256 (≈ 284 µM) | 0.5 (≈ 0.555 µM) | 2.5 to 3.6 | 0.25 | ≤ 0.002 | > 4 | 0.062 | 0.062 | 4 | 1460 | 0.5 | >8 | >8 | >8 | Ratio AUC (Rattus norvegicus [8]): 1.6; Ratio (Rattus norvegicus [22]): 1.5; Selectivity ratio (Staphylococcus aureus [23]): >8; Ratio [24]: 2.3 to 2.6; Selectivity ratio (Haemophilus influenzae [25]): 8; MIC (Staphylococcus aureus [26]): 0.5 µg/mL; MBC (Streptococcus pyogenes [27]): > 0.016 µg/mL; MBC (Moraxella catarrhalis [28]): > 32 µg/mL; Selectivity ratio (Streptococcus pneumoniae [29]): 1; MIC (Staphylococcus aureus [30]): 128 µg/mL; Cmax [31]: 124 ng/mL; Selectivity ratio (Streptococcus pyogenes [32]): >8; MIC (Streptococcus pneumoniae [33]): ≤ 0.008 µg/mL; MBC (Streptococcus pyogenes [34]): > 4 µg/mL; AUC [35]: 1538 ng·h/mL; MIC (Haemophilus influenzae [36]): 32 µg/mL; MBC (Streptococcus pneumoniae [37]): > 0.5 µg/mL; half-life [38]: 3.03 h; Tmax [39]: 7 h
CC[C@H]1OC(=O)[C@H](C)C(=O)[C@H](C)[C@@H](O[C@@H]2O[C@H](C)C[C@H](N(C)C)[C@H]2O)[C@](C)(OCC=Cc2cnc3ccccc3c2)C[C@@H](C)C(=O)[C@H](C)[C@H]2NC(=O)O[C@@]21C [CETHROMYCIN] |  |  |  |  |  |  |  |  |  |  |  |  |  |  |  |  |  |  |  |  | IC50 (Cytochrome P450 3A4 [40]): 2.7 µM
CC[C@H]1OC(=O)[C@@](C)(F)C(=O)[C@H](C)[C@@H](O[C@@H]2O[C@H](C)C[C@H](N(C)C)[C@H]2O)[C@](C)(OC)C[C@@H](C)/C(=N\OCC#Cc2ccc3c(c2)c(=O)c(C(N)=O)cn3CC)[C@H](C)[C@H]2OC(=O)O[C@@]21C | 0.5 (≈ 0.556 µM) | > 256 | 8.53 | 7.32 | ≤ 0.008 | 4 | 32 (≈ 35.6 µM) | 0.5 (≈ 0.556 µM) | 2.5 to 3.6 | 0.25 | ≤ 0.002 | 8 (≈ 8.9 µM) | 0.125 | 0.125 | 4 | 228 | 0.125 | >8 | 8 | >8 | CL/F [41]: 1190 mL/min/kg; Selectivity ratio (Staphylococcus aureus [23]): 8; Ratio [24]: 2.3 to 2.6; Selectivity ratio (Haemophilus influenzae [25]): 2; MIC (Staphylococcus aureus [26]): 1 µg/mL; MBC (Streptococcus pyogenes [27]): > 0.016 µg/mL; MBC (Moraxella catarrhalis [28]): 32 µg/mL (≈ 35.6 µM); Selectivity ratio (Streptococcus pneumoniae [29]): 2; MIC (Staphylococcus aureus [30]): 128 µg/mL; Cmax [31]: 43.5 ng/mL; Selectivity ratio (Streptococcus pyogenes [32]): >8; MIC (Streptococcus pneumoniae [33]): ≤ 0.008 µg/mL; MBC (Streptococcus pyogenes [34]): > 1 µg/mL; AUC(0-inf) ([35]; Sprague-Dawley): 281 ng·h/mL; MIC (Haemophilus influenzae [36]): 16 µg/mL; MBC (Streptococcus pneumoniae [37]): > 1 µg/mL; half-life [38]: 3.2 h; Tmax [39]: 7 h
